This note sets out measurements from ChEMBL document CHEMBL1153378, “Synthesis and evaluation of myxochelin analogues as antimetastatic agents” (Bioorg Med Chem, 2009).

Structures are written as SMILES. Active and inactive are the calls of the source. The rule behind the calls is not given here. Where only a bound is given, the exact number is not on record here.

A word on the inhibition: it is how much of the control response was suppressed. The IC50 is the concentration that gives 50% inhibition. Usually inhibition in vivo stands for the relative decrease from the control value, in per cent.

Series [1] can be described thus: Cytotoxicity against mouse 26-L5 cells at 7.5 uM after 24 hrs. In kind it is functional. Summed up: (§1)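 Murine colon 26-L5 carcinoma cells at 1 × 10⁴ cells/well in RPMI with 10% FCS and L-glutamine, exposed to test compound at various concentrations (DMSO solutions) for 24 h. Wells PBS-washed, crystal violet stain 30 min, dye extracted with 30% acetic acid, absorbance read at 590 nm. Mean ± SD; Student's two-tailed t-test vs control.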

Series [2] can be described thus: Cytotoxicity against mouse 26-L5 cells after 24 hrs. Type of series: functional, cell-based. Summed up:
as §1

Series [3] can be described thus: Antiinvasive activity against mouse 26-L5 cells assessed as inhibition of cell invasion by Matrigel assay. In kind it is functional, cell-based.
A short description of series [4]: Cytotoxicity against mouse 26-L5 cells at 5.6 uM after 24 hrs. In kind it is functional. Summed up: as §1
Series [5] in a line: Antiinvasive activity against mouse 26-L5 cells assessed as inhibition of cell invasion at 2.5 uM by Matrigel assay. In kind it is functional.
Series [6] has as its system Mus musculus. Briefly: Toxicity in mouse 26-L5 cells xenografted BALB/c mouse assessed as body weight loss at 50 mg/kg, ip dosed once daily for 14 days. In kind it is organism-based. Set-up: dose 50 mg/kg, route intraperitoneal. The conditions noted are these: in vivo, 336 h. Summed up: (§2)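 BALB/c mice injected iv via tail vein with colon 26-L5 cells in cold PBS; compound given ip at 50 mg/kg (1 mg/mouse in 200 µL PBS); controls received 200 µL PBS. Body weight followed; mice killed 14 days after inoculation, lungs fixed in Bouin's solution, surface colonies counted under dissecting microscope. Student's two-tailed t-test.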

The species named for series [7] is Mus musculus. Briefly: Inhibition of cell migration of mouse 26-L5 cells at 2.5 uM by Matrigel assay. In kind it is functional.
Series [8] can be described thus: Antimetastatic activity against mouse 26-L5 cells xenografted BALB/c mouse assessed as inhibition of lung tumor metastasis at 50 mg/kg, ip dosed once daily for 14 days. In kind it is functional. The note with it: 336 h, route intraperitoneal. Summed up:
as §2

In series [9] the target is Matrix metalloproteinase-9 (Mus musculus) (UniProt P41245). Put plainly: Inhibition of MMP9 in mouse 26-L5 cells at 0.25 uM by gelatin based zymography assay. In kind it is cell-based. In short, it runs like this: (§3)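 Gelatin zymography: conditioned medium of colon 26-L5 cells run non-reducing on 10% SDS–PAGE with 0.1% gelatin. Gels rinsed twice 1 h at room temperature (50 mM Tris–HCl, 2.5% Triton X-100, 5 mM CaCl₂, 0.05% NaN₃), strips incubated 24 h at 37 °C in reaction buffer with test compound at various concentrations, then Coomassie stained. Mean ± SD, two-tailed t-test.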

The target in series [10] is 72 kDa type IV collagenase (Mus musculus) (UniProt P33434). Put plainly: Inhibition of MMP2 in mouse 26-L5 cells at 0.25 uM by gelatin based zymography assay. Type of series: cell-based. Summed up: as §3
Series [11] is filed under the species Mus musculus. Put plainly: Inhibition of mouse 26-L5 cells adhesion to extracellular matrix proteins at 2.5 uM after 24 hrs by crystal violet assay. Type of series: functional. In short, it runs like this:
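Colon 26-L5 cells pre-treated with compound 24 h at 37 °C, 5% CO₂, then resuspended in RPMI/10% FCS/L-glutamine and seeded at 4 × 10⁴ cells/well on fibronectin- or Matrigel-coated wells. Attachment 1 h at 37 °C; non-adherent cells aspirated; adherent cells fixed in 20% formalin 4 °C 1 h, crystal violet stained 30 min. Mean ± SD, two-tailed t-test.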

Series [12] addresses Matrix metalloproteinase-9 (Mus musculus) (UniProt P41245). Put plainly: Inhibition of MMP9 in mouse 26-L5 cells at 2.5 uM by gelatin based zymography assay. Type of series: cell-based. In short, it runs like this: as §3
The target of series [13] is 72 kDa type IV collagenase (Mus musculus) (UniProt P33434). Put plainly: Inhibition of MMP2 in mouse 26-L5 cells at 2.5 uM by gelatin based zymography assay. In kind it is cell-based. Summed up:
as §3

Sequence of 72 kDa type IV collagenase (Mus musculus) (P33434 whole entry): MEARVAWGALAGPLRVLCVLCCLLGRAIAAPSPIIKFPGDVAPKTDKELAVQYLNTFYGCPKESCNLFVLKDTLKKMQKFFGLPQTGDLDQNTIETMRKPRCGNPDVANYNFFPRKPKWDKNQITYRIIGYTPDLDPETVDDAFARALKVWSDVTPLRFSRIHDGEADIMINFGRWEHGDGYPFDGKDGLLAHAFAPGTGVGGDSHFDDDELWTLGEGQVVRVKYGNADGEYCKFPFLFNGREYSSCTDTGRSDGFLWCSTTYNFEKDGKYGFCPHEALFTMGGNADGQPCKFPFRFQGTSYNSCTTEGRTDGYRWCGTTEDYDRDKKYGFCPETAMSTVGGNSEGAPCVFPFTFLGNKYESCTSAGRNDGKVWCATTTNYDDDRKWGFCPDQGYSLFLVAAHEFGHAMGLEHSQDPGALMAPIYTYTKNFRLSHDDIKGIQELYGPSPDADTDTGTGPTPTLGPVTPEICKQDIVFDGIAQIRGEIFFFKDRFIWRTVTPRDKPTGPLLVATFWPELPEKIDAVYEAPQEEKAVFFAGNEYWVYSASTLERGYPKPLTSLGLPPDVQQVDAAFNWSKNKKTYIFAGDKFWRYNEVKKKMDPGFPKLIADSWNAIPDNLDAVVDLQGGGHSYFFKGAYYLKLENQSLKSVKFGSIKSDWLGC
Sequence of Matrix metalloproteinase-9 (Mus musculus) (P41245 whole entry): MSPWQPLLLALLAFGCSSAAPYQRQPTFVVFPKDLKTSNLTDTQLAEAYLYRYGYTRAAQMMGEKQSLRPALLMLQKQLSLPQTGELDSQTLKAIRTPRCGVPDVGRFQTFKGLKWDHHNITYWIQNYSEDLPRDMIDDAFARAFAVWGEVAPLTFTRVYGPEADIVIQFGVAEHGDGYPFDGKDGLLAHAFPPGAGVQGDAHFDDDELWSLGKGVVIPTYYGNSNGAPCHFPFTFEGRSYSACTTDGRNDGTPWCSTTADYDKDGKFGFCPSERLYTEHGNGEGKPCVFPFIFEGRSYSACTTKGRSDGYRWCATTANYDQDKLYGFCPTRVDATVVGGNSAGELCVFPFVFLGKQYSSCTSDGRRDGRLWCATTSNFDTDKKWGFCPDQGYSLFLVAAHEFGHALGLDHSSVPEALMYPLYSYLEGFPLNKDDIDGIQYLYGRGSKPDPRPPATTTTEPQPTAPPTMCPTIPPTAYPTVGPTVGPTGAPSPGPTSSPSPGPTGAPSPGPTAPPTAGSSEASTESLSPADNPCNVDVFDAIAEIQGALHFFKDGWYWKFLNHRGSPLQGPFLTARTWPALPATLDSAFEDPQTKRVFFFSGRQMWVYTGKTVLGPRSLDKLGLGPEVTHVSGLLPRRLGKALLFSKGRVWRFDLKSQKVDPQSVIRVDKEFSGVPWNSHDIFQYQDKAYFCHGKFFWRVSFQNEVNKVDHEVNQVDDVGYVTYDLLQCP

The molecule `COC(=O)[C@H](CCCCNC(=O)c1cccc(O)c1O)NC(=O)c1ccccc1` had an inhibition at 7.5 µM in series [1] of 0%. The results for the IC50 in [2] and in series [3] were over 7500 nM and 1000 nM, respectively.

Turning to `O=C(NCCCC[C@@H](CNC(=O)c1cccc(O)c1O)NC(=O)c1cccc(O)c1O)c1cccc(O)c1O`, the IC50 was over 5600 nM in [2] and 520 nM in series [3]. This molecule registered an inhibition at 5.6 µM in series [4] of 0%.

`COC(=O)[C@H](CCCCNC(=O)c1cccc(OC)c1OC)NC(=O)c1cccc(OC)c1OC` had an inhibition at 7.5 µM in series [1] of 0%. Besides, the IC50 in [2] was over 7500 nM; in [3], over 2500 nM. Also, in series [5], the inhibition at 2.5 µM was determined as 25%.

`O=C(NCCCC[C@H](CO)NC(=O)c1cccc(O)c1O)c1cccc(O)c1O` had an inhibition at 7.5 µM in series [1] of 30%. The IC50 was over 7500 nM in series [2] and 2200 nM in series [3].

Turning to `N#C[C@H](CCCCNC(=O)c1cccc(O)c1O)NC(=O)c1cccc(O)c1O`, the IC50 is 7500 nM in series [2] and over 2500 nM in [3]. For the same molecule, the inhibition at 2.5 µM in series [5] turned out to be 45%.

`NC[C@H](CCCCNC(=O)c1cccc(O)c1O)NC(=O)c1cccc(O)c1O` yielded an inhibition at 7.5 µM in series [1] of 40%. Further, the IC50 in [2] was over 7500 nM; in series [3], 730 nM.

In turn, `NC(=O)[C@H](CCCCNC(=O)c1cccc(O)c1O)NC(=O)c1ccccc1` had an inhibition at 7.5 µM in series [1] of 0%. Further, the IC50 in series [2] was over 7500 nM; in [3], 260 nM.

Take `COC(=O)[C@H](CCCCCNC(=O)c1cccc(O)c1O)NC(=O)c1cccc(O)c1O`: the values for the IC50 in [2] and in series [3] were 1600 nM and 1700 nM, respectively.

For `COC(=O)[C@H](CCCNC(=O)c1cccc(O)c1O)NC(=O)c1cccc(O)c1O`, in series [1], the inhibition at 7.5 µM was 45%. Besides, the IC50 in series [2] was over 7500 nM; in series [3], 2500 nM.

`COC(=O)[C@H](CCCCNC(=O)c1cccc(O)c1O)NC(=O)c1cccc(O)c1O` displayed an inhibition at 7.5 µM in series [1] of 10%. Moreover, the figures for the IC50 in [2] and in series [3] were over 7500 nM and 1500 nM, respectively.

For the molecule `O=C(NCCCCCNC(=O)c1cccc(O)c1O)c1cccc(O)c1O`, the IC50 in series [2] was 2700 nM; in series [3], over 2500 nM. The inhibition at 2.5 µM in series [5] is 45%.

In series [1], `O=C(NCCCC[C@H](NC(=O)c1cccc(O)c1O)C(=O)O)c1cccc(O)c1O` gave an inhibition at 7.5 µM of 0%. Moreover, the IC50 in series [2] was over 7500 nM; in series [3], over 2500 nM. Besides, in series [5], the inhibition at 2.5 µM turned out to be 30%.

The molecule `NC(=O)[C@H](CCCCNC(=O)c1cccc(O)c1O)NC(=O)c1cccc(O)c1O` displayed an inhibition at 7.5 µM in [1] of 0%. The IC50 in series [2] was over 7500 nM; in series [3] it was 91 nM. Also, the Activity result in the series on Mus musculus [6] is “Non-toxic”. Further, the inhibition entry in the series listed under Mus musculus [7] and in the series listed under Mus musculus [11] was “inactive” each time. Besides, the inhibition in vivo at 50 mg/kg in series [8] worked out at 35%. Moreover, the inhibition in [9] stood at 33%; in series [10], 44%.

In turn, `O=C(NCCCC[C@H](NC(=O)c1cccc(O)c1O)C(=O)NO)c1cccc(O)c1O` returned an inhibition at 7.5 µM in series [1] of 0%. Further, the IC50 in series [2] is over 7500 nM; in series [3], 980 nM.

Turning to `COC(=O)[C@H](CCCCNC(=O)c1cccc(O)c1O)NC(C)=O`, in [1], the inhibition at 7.5 µM stood at 0%. Further, the IC50 in series [2] was over 7500 nM; in series [3], 2400 nM.

`O=C(NCCCC[C@@H](CO)NC(=O)c1cccc(O)c1O)c1cccc(O)c1O` yielded an inhibition at 7.5 µM in series [1] of 20%. Further, the half-inhibitory concentration (IC50) is over 7500 nM in [2] and 590 nM in series [3]. The inhibition result in the series filed under Mus musculus [7] and in the series filed under Mus musculus [11] was “inactive” each time. Moreover, the results for the inhibition in series [12] and in series [13] were 39% and 35%, respectively.

In series [1], `COC(=O)[C@H](CCCCNC(=O)c1ccccc1)NC(=O)c1cccc(O)c1O` had an inhibition at 7.5 µM of 0%. Further, the figures for the IC50 in series [2] and in [3] were over 7500 nM and over 2500 nM, respectively. Besides, in series [5], the inhibition at 2.5 µM is 0%.

Turning to `COC(=O)[C@H](CCNC(=O)c1cccc(O)c1O)NC(=O)c1cccc(O)c1O`, the inhibition at 7.5 µM in series [1] came out at 13%. For the same molecule, the IC50 in [2] was over 7500 nM; in [3] it was over 2500 nM. The inhibition at 2.5 µM in [5] is 40%.
